ChEMBL document CHEMBL3098086, “Synthesis and biological evaluation of α-triazolyl chalcones as a new type of potential antimicrobial agents and their interaction with calf thymus DNA and human serum albumin” (Eur J Med Chem, 2014)
In brackets after ≈: the same amount, converted by molar mass.

How the values were obtained:
Candida = experiment: Antifungal activity against Candida mycoderma ATCC 96918 after 24 hrs by micro broth dilution method; type: functional; conditions: ATCC 96918, 24 h
In short: (§1)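 Fungi: C. albicans ATCC 76615 and C. mycoderma ATCC 96918. MICs by two-fold broth microdilution in 96-well plates per NCCLS. Fluconazole served as positive control.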

Candida albicans = experiment: Antifungal activity against Candida albicans ATCC 76615 after 24 hrs by micro broth dilution method; type: functional; conditions: ATCC 76615, 24 h; in short: as §1
Bacillus = experiment: Antibacterial activity against Bacillus proteus ATCC 13315 after 24 hrs by twofold serial dilution method; type: functional; conditions: ATCC 13315, 24 h
In short: (§2)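 Bacterial strains: S. aureus ATCC 25923, B. subtilis ATCC 21216, M. luteus ATCC 4698, E. coli JM109, P. aeruginosa ATCC 27853, B. proteus ATCC 13315. MICs by two-fold broth microdilution in 96-well plates per NCCLS. Chloromycin and Norfloxacin served as positive controls.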

Pseudomonas aeruginosa = experiment: Antibacterial activity against Pseudomonas aeruginosa ATCC 27853 after 24 hrs by twofold serial dilution method; type: functional; conditions: ATCC 27853, 24 h; in short: as §2
Escherichia coli = experiment: Antibacterial activity against Escherichia coli JM109 after 24 hrs by twofold serial dilution method; type: functional; conditions: JM109, 24 h; in short: as §2
Salmonella typhi = experiment: Antibacterial activity against Bacillus typhi after 24 hrs by twofold serial dilution method; type: functional, Salmonella enterica subsp. enterica serovar Typhi; conditions: Salmonella enterica
In short: (§3)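 Two-fold broth microdilution per NCCLS recommendations. The MIC was read as the minimum inhibitory concentration. Chloromycin and Norfloxacin served as positive controls. Strains were Bacillus typhi (Gram-negative panel) and methicillin-resistant S. aureus N315.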

Micrococcus luteus = experiment: Antibacterial activity against Micrococcus luteus ATCC 4698 after 24 hrs by twofold serial dilution method; type: functional; conditions: ATCC 4698, 24 h; in short: as §2
Bacillus subtilis = experiment: Antibacterial activity against Bacillus subtilis ATCC 21216 after 24 hrs by twofold serial dilution method; type: functional; conditions: ATCC 21216, 24 h; in short: as §2
Staphylococcus aureus [1] = experiment: Antibacterial activity against Staphylococcus aureus ATCC 25923 after 24 hrs by twofold serial dilution method; type: functional; conditions: ATCC 25923, 24 h; in short: as §2
Staphylococcus aureus [2] = experiment: Antibacterial activity against methicillin-resistant staphylococcus aureus N315 after 24 hrs by twofold serial dilution method; type: functional; conditions: N315, 24 h; in short: as §3

CN(C)c1ccc(/C=C(/C(=O)c2ccc(F)cc2F)n2cncn2)cc1
MIC (Candida): 64 µg/mL (≈ 181 µM)
MIC (Candida albicans): 16 µg/mL (≈ 45.2 µM)
MIC (Bacillus): 64 µg/mL (≈ 181 µM)
MIC (Pseudomonas aeruginosa): 256 µg/mL (≈ 722 µM)
MIC (Escherichia coli): 128 µg/mL (≈ 361 µM)
MIC (Salmonella typhi): 64 µg/mL (≈ 181 µM)
MIC (Micrococcus luteus): 64 µg/mL (≈ 181 µM)
MIC (Bacillus subtilis): 64 µg/mL (≈ 181 µM)
MIC (Staphylococcus aureus [1]): 64 µg/mL (≈ 181 µM)
MIC (Staphylococcus aureus [2]): 32 µg/mL (≈ 90.3 µM)

O=C(/C(=C/c1ccc(F)cc1)n1cncn1)c1ccc(F)cc1F
MIC (Candida): 64 µg/mL (≈ 194 µM)
MIC (Candida albicans): 64 µg/mL (≈ 194 µM)
MIC (Bacillus): 16 µg/mL (≈ 48.6 µM)
MIC (Pseudomonas aeruginosa): 32 µg/mL (≈ 97.2 µM)
MIC (Escherichia coli): 32 µg/mL (≈ 97.2 µM)
MIC (Salmonella typhi): 32 µg/mL (≈ 97.2 µM)
MIC (Micrococcus luteus): 32 µg/mL (≈ 97.2 µM)
MIC (Bacillus subtilis): 64 µg/mL (≈ 194 µM)
MIC (Staphylococcus aureus [1]): 64 µg/mL (≈ 194 µM)
MIC (Staphylococcus aureus [2]): 128 µg/mL (≈ 389 µM)

COc1ccc(/C=C(/C(=O)c2ccc(F)cc2F)n2cncn2)cc1
MIC (Candida): 32 µg/mL (≈ 93.8 µM)
MIC (Candida albicans): 16 µg/mL (≈ 46.9 µM)
MIC (Bacillus): 8 µg/mL (≈ 23.4 µM)
MIC (Pseudomonas aeruginosa): 16 µg/mL (≈ 46.9 µM)
MIC (Escherichia coli): 16 µg/mL (≈ 46.9 µM)
MIC (Salmonella typhi): 32 µg/mL (≈ 93.8 µM)
MIC (Micrococcus luteus): 16 µg/mL (≈ 46.9 µM)
MIC (Bacillus subtilis): 8 µg/mL (≈ 23.4 µM)
MIC (Staphylococcus aureus [1]): 8 µg/mL (≈ 23.4 µM)
MIC (Staphylococcus aureus [2]): 4 µg/mL (≈ 11.7 µM)

O=C(/C(=C/c1ccccc1)n1cncn1)c1ccc(F)cc1F
MIC (Candida): 64 µg/mL (≈ 206 µM)
MIC (Candida albicans): 128 µg/mL (≈ 411 µM)
MIC (Bacillus): 64 µg/mL (≈ 206 µM)
MIC (Pseudomonas aeruginosa): 128 µg/mL (≈ 411 µM)
MIC (Escherichia coli): 32 µg/mL (≈ 103 µM)
MIC (Salmonella typhi): 32 µg/mL (≈ 103 µM)
MIC (Micrococcus luteus): 64 µg/mL (≈ 206 µM)
MIC (Bacillus subtilis): 64 µg/mL (≈ 206 µM)
MIC (Staphylococcus aureus [1]): 32 µg/mL (≈ 103 µM)
MIC (Staphylococcus aureus [2]): 64 µg/mL (≈ 206 µM)

Cc1ccc(C(=O)/C(=C/c2ccccc2)n2cncn2)cc1C
MIC (Candida): 256 µg/mL (≈ 844 µM)
MIC (Candida albicans): 16 µg/mL (≈ 52.7 µM)
MIC (Bacillus): 128 µg/mL (≈ 422 µM)
MIC (Pseudomonas aeruginosa): 128 µg/mL (≈ 422 µM)
MIC (Escherichia coli): 16 µg/mL (≈ 52.7 µM)
MIC (Salmonella typhi): 128 µg/mL (≈ 422 µM)
MIC (Micrococcus luteus): 128 µg/mL (≈ 422 µM)
MIC (Bacillus subtilis): 64 µg/mL (≈ 211 µM)
MIC (Staphylococcus aureus [1]): 256 µg/mL (≈ 844 µM)
MIC (Staphylococcus aureus [2]): 256 µg/mL (≈ 844 µM)

O=C(/C(=C/c1ccc(Cl)cc1)n1cncn1)c1ccc(Cl)cc1
MIC (Candida): 64 µg/mL (≈ 186 µM)
MIC (Candida albicans): 64 µg/mL (≈ 186 µM)
MIC (Bacillus): 32 µg/mL (≈ 93 µM)
MIC (Pseudomonas aeruginosa): 8 µg/mL (≈ 23.2 µM)
MIC (Escherichia coli): 16 µg/mL (≈ 46.5 µM)
MIC (Salmonella typhi): 16 µg/mL (≈ 46.5 µM)
MIC (Micrococcus luteus): 64 µg/mL (≈ 186 µM)
MIC (Bacillus subtilis): 32 µg/mL (≈ 93 µM)
MIC (Staphylococcus aureus [1]): 32 µg/mL (≈ 93 µM)
MIC (Staphylococcus aureus [2]): 32 µg/mL (≈ 93 µM)

O=C(/C(=C/c1ccccc1)n1cncn1)c1ccc(N2CCCCC2)cc1N1CCCCC1
MIC (Candida): 16 µg/mL (≈ 36.2 µM)
MIC (Candida albicans): 16 µg/mL (≈ 36.2 µM)
MIC (Bacillus): 64 µg/mL (≈ 145 µM)
MIC (Pseudomonas aeruginosa): 128 µg/mL (≈ 290 µM)
MIC (Escherichia coli): 64 µg/mL (≈ 145 µM)
MIC (Salmonella typhi): 32 µg/mL (≈ 72.5 µM)
MIC (Micrococcus luteus): 64 µg/mL (≈ 145 µM)
MIC (Bacillus subtilis): 32 µg/mL (≈ 72.5 µM)
MIC (Staphylococcus aureus [1]): 16 µg/mL (≈ 36.2 µM)
MIC (Staphylococcus aureus [2]): 32 µg/mL (≈ 72.5 µM)

O=C(/C(=C/c1ccccc1)n1cncn1)c1ccc(F)cc1N1CCOCC1
MIC (Candida): 32 µg/mL (≈ 84.6 µM)
MIC (Candida albicans): 128 µg/mL (≈ 338 µM)
MIC (Bacillus): 32 µg/mL (≈ 84.6 µM)
MIC (Pseudomonas aeruginosa): 64 µg/mL (≈ 169 µM)
MIC (Escherichia coli): 16 µg/mL (≈ 42.3 µM)
MIC (Salmonella typhi): 32 µg/mL (≈ 84.6 µM)
MIC (Micrococcus luteus): 64 µg/mL (≈ 169 µM)
MIC (Bacillus subtilis): 32 µg/mL (≈ 84.6 µM)
MIC (Staphylococcus aureus [1]): 32 µg/mL (≈ 84.6 µM)
MIC (Staphylococcus aureus [2]): 128 µg/mL (≈ 338 µM)

Cc1ccc(/C=C(/C(=O)c2ccc(F)cc2F)n2cncn2)cc1
MIC (Candida): 16 µg/mL (≈ 49.2 µM)
MIC (Candida albicans): 16 µg/mL (≈ 49.2 µM)
MIC (Bacillus): 64 µg/mL (≈ 197 µM)
MIC (Pseudomonas aeruginosa): 16 µg/mL (≈ 49.2 µM)
MIC (Escherichia coli): 32 µg/mL (≈ 98.4 µM)
MIC (Salmonella typhi): 64 µg/mL (≈ 197 µM)
MIC (Micrococcus luteus): 64 µg/mL (≈ 197 µM)
MIC (Bacillus subtilis): 64 µg/mL (≈ 197 µM)
MIC (Staphylococcus aureus [1]): 32 µg/mL (≈ 98.4 µM)
MIC (Staphylococcus aureus [2]): 32 µg/mL (≈ 98.4 µM)
